High-throughput results: PubChem BioAssay, several laboratories
Only some compounds are listed: those with a hit (about 3.7% of all), similar ones and a draw of the others.
Granule exo inh = blocks lytic granule exocytosis | TALL-104 LAMP-1 surface exposure, flow cytometry; cells stimulated with thapsigargin and PMA | inhibition, % at 10 µM | actives 0.66% (n = 360,000);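 active = inhibition above about 55%, limit read from the data; inconclusive = no clear call, values can overlap the other calls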
MC4R antagonist = blocks human MC4R cAMP signaling. P32245. MC4R-expressing cells, MTII-stimulated cAMP, LANCE TR-FRET. inhibition, % at 6.5 µM. actives 0.48% (n = 360,000). AID 540295;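 active = inhibition above its plate's cutoff, the mean of tested wells on that plate plus 3 SD, cut at about 29% in these data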
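Assay system: human MC4R-expressing U2OS cells; reagent: Melanotan II stimulation of cells; dosing: 6.5 µM single dose; timing: compound 30 min, challenge 1 h, detection 1 h; signal: TR-FRET cAMP assay; replicates: one well per compound, no replicates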
MC4R ag barr = human MC4R agonism via beta-arrestin; AID 540308; U2OS MC4R beta-arrestin complementation, luminescence; percent of melanotan II response, DMSO zero; actives 0.98% (n = 360,000); activation, % at 8.9 µM; P32245;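 active = activation above a per-plate cutoff, the mean activation of sample wells on that plate plus 3 SD, cut at about 8% in these data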
Myeloid diff MLP = myeloid differentiation induction; ER-HoxA9 myeloid progenitors, lysozyme-GFP differentiation, flow cytometry; calls only at 10 µM; actives 1% (n = 360,000);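 active = normalized GFP-positive differentiation at or above the plate's own cutoff, the solvent-only control mean plus 3 SD; inconclusive = no clear call, values can overlap the other calls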;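 note: cells exposed to compound for four days before flow analysis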
EBI2 block = EBI2 (human) antagonism; EBI2 beta-arrestin recruitment, luminescence, 7a,25-OHC stimulated; inhibition, % at 5 µM; actives 0.81% (n = 360,000); AID 651636; in the data active = inhibition above about 38%;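 note: enzyme fragment complementation signal reports receptor beta-arrestin coupling in cells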
Target sequence (P32249 whole entry, looked up, the tested form may be a part): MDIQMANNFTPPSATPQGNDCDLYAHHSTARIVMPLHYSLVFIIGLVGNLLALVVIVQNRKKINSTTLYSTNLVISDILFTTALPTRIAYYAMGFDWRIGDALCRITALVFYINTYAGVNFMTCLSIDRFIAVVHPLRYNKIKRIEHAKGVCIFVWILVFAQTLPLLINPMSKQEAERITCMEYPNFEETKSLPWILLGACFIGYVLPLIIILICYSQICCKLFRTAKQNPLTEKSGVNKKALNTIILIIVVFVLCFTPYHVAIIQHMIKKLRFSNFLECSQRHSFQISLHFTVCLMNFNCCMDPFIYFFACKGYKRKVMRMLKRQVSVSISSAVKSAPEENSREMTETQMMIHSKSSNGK
Myeloid diff CP1 = compounds promoting myeloid differentiation; actives 2% (n = 2,300); shares compounds with Myeloid diff MLP; calls only; ER-HoxA9 myeloid progenitors, GFP/Mac1 double-positive flow;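 active = share of green or green-and-red cells above 9 and 9% in run 1 or 4 and 3% in run 2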
GFP autofluor = flagged as fluorescent in myeloid differentiation counter-screen. shares compounds with Myeloid diff MLP. ER-HoxA9 myeloid progenitors, no estrogen, GFP autofluorescence flow cytometry; vehicle wells 0%, positive control 100%. fluorescence response, % (no concentration beside the values). actives 7.4% (n = 2,300);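 active = over 5% cells positive for green fluorescent reporter, or over 2% positive for both it and APC stain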
Numbers stand for hits; 0 = inactive; ? = inconclusive; - = no result given; + = active, no number.

SMILES	Granule exo inh	MC4R antagonist	MC4R ag barr	Myeloid diff MLP	EBI2 block	Myeloid diff CP1	GFP autofluor
COc1ccc(CN2CCN(Cc3ccccc3)CC2)c(OC)c1	0	0	0	0	0	0	0
O=C(Nc1ccc(F)cc1F)c1cccnc1Oc1cccc(C(F)(F)F)c1	0	0	0	0	0	-	-
COC(=O)C12CCc3cc(OC)ccc3C1=CC(=O)C2 (stereo not given)	0	0	0	0	0	-	-
C=CCn1c(O)c(C=NCCCOc2ccc(CC)cc2)c(=O)[nH]c1=S	0	0	0	+	0	0	0
OC(Cn1c2ccccc2c2ccccc21)C[n+]1cccc2ccccc21 (stereo not given)	0	0	0	0	0	-	-
C=CCn1c(O)c(/C=C/C=Nc2ccccc2)c(=O)[nH]c1=O	0	0	0	0	0	-	-
CCOC(=O)c1c(NC(=O)c2c(N)n(CCCOC)c3nc4ccccc4nc23)sc2c1CCCC2	0	0	0	0	0	0	0
COc1ccc(CC(=O)N2CCN(C)CC2)cc1	0	0	0	0	0	0	0
O=C(CCC(=O)N1C[C@H]2C[C@@H](C1)c1cccc(=O)n1C2)NCc1ccc(F)cc1	0	0	0	0	0	-	-
O=C1NC(=O)N(Cc2ccccc2)C(=O)/C1=C/C=C/c1ccco1	?	0	0	0	0	0	0
COc1ccc(CN2Cc3cc(N4CCOCC4)ccc3-n3nncc3C2)cc1	0	-	-	0	0	-	-
COc1ccc(-n2c(O)c(/C=C/C=Nc3ccccc3)c(=O)[nH]c2=O)cc1	0	0	0	0	0	0	97
ClCCOCCCl	0	0	0	0	0	-	-
O=c1[nH]cc(COCC(F)(F)C(F)(F)C(F)(F)F)c(=O)[nH]1	0	0	0	0	0	-	-
COC(=O)C1=C(c2ccc(OC(F)(F)F)cc2)C[C@@H]2CC[C@H]1N2C(=O)NC1CCCCC1	0	0	0	0	0	0	0
COc1ccc(OC(=O)N(C)C[C@@H]2OCc3cnnn3CCCC(=O)N([C@@H](C)CO)C[C@@H]2C)cc1	0	0	0	0	0	0	0
CCCCCN1C(=O)c2ccccc2[C@@]2(C(=O)OCC)Cc3cc(OC)ccc3[C@@H]12	0	-	-	+	0	0	0
Cc1nn(Cc2ccccc2Cl)c(C)c1C(=O)OCC(=O)N1CC(C)OC(C)C1 (stereo not given)	0	0	0	0	0	-	-
COC(=O)C1=C(c2cc3ccccc3s2)C[C@@H]2CC[C@H]1N2C(=O)N1CCCC1	0	0	0	0	0	-	-
CCOC(=O)C1CCCN(c2ccc([N+](=O)[O-])c3nonc23)C1 (stereo not given)	0	0	0	+	0	0	58
COc1ccc2c3c1OC1C(O)C=CC4C(C2)[N+](C)(C)CCC341 (stereo not given)	0	0	0	0	0	-	-
Cc1ccc(C(=O)Nc2ccc(Cl)cc2C(=O)c2ccccc2)cc1	0	0	0	0	0	0	5.1
COc1ccc(OC(=O)N(C)C[C@H]2OCc3cnnn3CCCC(=O)N([C@@H](C)CO)C[C@H]2C)cc1	0	0	0	0	0	-	-
CC1(C)C(=O)CC[C@@]2(C)C1=CCC1C2CC[C@]2(C)C(=O)CCC12 (stereo not given in full)	0	0	0	0	0	-	-
OC(c1ccccc1)(c1ccccc1)c1ccncc1	0	0	0	+	0	0	0
SMILES	Granule exo inh	MC4R antagonist	MC4R ag barr	Myeloid diff MLP	EBI2 block	Myeloid diff CP1	GFP autofluor
O=c1[nH]c(=O)n(C2CCCCC2)c(O)c1/C=C/C=Nc1ccccc1	0	0	0	+	0	0	7.5
O=c1[nH]c(=S)[nH]c(O)c1/C=C1/C=c2ccccc2=N1	0	0	0	+	0	0	16
COc1ccc(CN2CCN(C(=O)Cc3ccccc3)CC2)c(OC)c1	0	0	0	0	0	-	-
O=c1[nH]c2ccccc2n1C1CCN(Cc2ccc(-c3nc4ccccc4nc3-c3ccccc3)cc2)CC1	0	-	-	0	0	-	-
CCOC(=O)c1nsnc1NCCCl	0	0	0	0	0	-	-
O=C(Cc1cc(=O)oc2cc(O)ccc12)NN=Cc1ccc(N(CCCl)CCCl)cc1	0	0	0	0	0	0	0
Cc1ccccc1C1=NCC(=O)N(CC(=O)NCc2ccco2)c2sc3c(c21)CCCC3	0	0	0	0	0	0	0
Cn1ccnc1P(=S)(c1nccn1C)c1nccn1C	0	0	0	+	0	0	0
O=c1[nH]c2ccccc2n1C1CCN(Cc2ccc(-c3nc4ccc(F)cc4nc3-c3ccccc3)cc2)CC1	0	-	-	+	0	0	0
ClCCN(CCCl)c1ccc(C=NNc2ncccn2)cc1	0	0	0	-	0	-	-
O=C(CCC(=O)N1CC2C[C@@H](C1)Cn1c2cccc1=O)NCCc1ccccc1F	0	0	0	0	0	0	0
COC(=O)C1=CO[C@@H](C)[C@@H]2CN(CCc3c[nH]c4ccccc34)CC[C@H]12	0	0	0	0	0	-	-
CCOC(=O)[C@]12Cc3ccccc3[C@H]1N(Cc1ccccc1)C(=O)c1ccccc12	0	0	0	0	0	-	-
CC(=O)Nc1ccc([As](=O)(O)c2ccc([N+](=O)[O-])cc2)cc1	0	0	0	0	0	0	0
O=C(Nc1cccc(OC(=O)N2CCCCC2)c1)N1CCCCC1	0	0	0	0	0	0	0
CCC(CC)NCc1c[nH]c2ccccc12	0	0	0	+	0	0	0
CCOC(=O)[C@]12Cc3ccccc3[C@H]1N(CCC(=O)OC)C(=O)c1ccccc12	0	-	-	+	0	0	0
Cc1cccc2c1=NC(=O)/C(=C/c1c(O)[nH]c(=O)[nH]c1=O)C=2	0	0	0	0	0	-	-
COc1ccc(-n2c(O)c(/C(C)=N/Nc3ccccc3)c(=O)[nH]c2=O)cc1	0	0	0	0	0	-	-
O=C(O)C1C2c3ccccc3C(O)C1(C(=O)O)c1ccccc12 (stereo not given)	0	0	0	0	0	-	-
CCC(C)C1N=C(c2ccccc2)c2cc(Cl)ccc2N(CC(=O)NCc2ccco2)C1=O (stereo not given)	0	0	0	0	0	-	-
CC(=O)c1ccc(OC(NC(=O)c2ccco2)C(Cl)(Cl)Cl)cc1 (stereo not given)	0	0	0	+	0	0	0
CCCNC(=O)N1[C@H]2CC[C@@H]1C(C(=O)OC)=C(c1ccc3ccccc3c1)C2	0	0	0	0	0	0	0
Cc1ccc(-n2c(O)c(/C=C/C=Nc3ccccc3)c(=O)[nH]c2=O)cc1	0	0	0	0	0	0	0
CC(=O)NC(Cc1ccc(N(CCCl)CCCl)cc1)C(=O)NC(CC(C)C)C(=O)O (stereo not given)	0	0	0	0	0	-	-
COC(=O)C1=C(c2cc3ccccc3s2)C[C@@H]2CC[C@H]1N2C(=O)N1CCOCC1	0	0	0	0	0	0	0
